The text below walks through data of ChEMBL document CHEMBL1145044, “Novel cationic transport agents for oligonucleotide delivery into primary leukemic cells” (J Med Chem, 2003).

Series [1] in a line: Cytotoxicity for relative cell viability compared to untreated control in BM2 cells by MTT assay. Type of series: functional, cell-based, Gallus gallus. In a few lines: (§1)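 MTT reduction by cells exposed to transport agent alone, expressed relative to untreated control cells (100%). The value reported is the agent concentration at which relative viability falls to 50%.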
Background: Tetrazolium assays rely on reduction of a dye to a coloured formazan, in cell work by metabolically active cells.

The nature of series [2]: Apparent association constant was determined. Type of series: ADME.
Series [3] is described as follows: Relative uptake of ODN in Primary leukemic cells(PLC) incubated with 0.25 uMol/L of P32-labeled v-myb antisense ODN for 2 hr at a concentration of 2.5 uMol/L. In kind it is functional, Gallus gallus. The essentials: (§2)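 Cells were seeded at 1 × 10^6 per well in medium with 10% serum one day ahead. 0.25 µM ³²P-end-labeled v-myb antisense ODN was complexed with agent (final 2.5 µM) in serum-free medium for 30 min at room temperature. Cells were then exposed for 2 h at 37 °C or 41 °C depending on cell type. Membrane-bound ODN was stripped by acid-salt elution. Cells were lysed in proteinase K buffer and counted by liquid scintillation. Uptake is relative to free ODN, mean of ≥3 independent experiments.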

Series [4] in a line: Relative uptake of ODN in BM2 cells incubated with 0.25 uMol/L of P32-labeled v-myb antisense ODN for 2 hr at a concentration of 2.5 uMol/L. In kind it is functional, Gallus gallus. In a few lines:
as §2

Series [5] can be described thus: Cytotoxicity for relative cell viability compared to untreated control in Primary leukemic cells(PLC) by MTT assay. In kind it is functional, cell-based, Gallus gallus. The essentials:
as §1

Series [6] is described as follows: Cytotoxicity for relative cell viability compared to untreated control in CEF cells by MTT assay. In kind it is functional, cell-based, Gallus gallus.

In the case of `I.I.I.I.O=C(NCCNC1=NCCCN1)c1ccc(-c2c3nc(c(-c4ccc(C(=O)NCCNC5=NCCCN5)cc4)c4ccc([nH]4)c(-c4ccc(C(=O)NCCNC5=NCCCN5)cc4)c4ccc([nH]4)c(-c4ccc(C(=O)NCCNC5=NCCCN5)cc4)c4nc2C=C4)C=C3)cc1`, the IC50 in series [1], in series [5] and in series [6] was above 20 uM l-1 throughout. Also, in series [2], the K ass worked out at 268000 M⁻¹. Moreover, the “Relative ODN uptake” value amounted to 43.2 in series [3] and 10.8 in series [4].

As to `CCC1=C(C)C2=N/C1=C\c1[nH]c(c(CCC(=O)NCCOCCOCCN)c1C)/C=c1\[nH]/c(c(CC)c1CC)=C\c1[nH]c(c(C)c1CCC(=O)NCCOCCOCCN)/C=C1\N=C(C2)C(C)=C1CC`, the “Relative ODN uptake” value in series [3] is reported as 4.4. For the same compound, the figures for the IC50 in series [5] and in series [6] were 14 uM l-1 and 10 uM l-1, respectively.

Regarding `C[N+](C)(C)Cc1ccc(-c2c3nc(c(-c4ccc(C[N+](C)(C)C)cc4)c4ccc([nH]4)c(-c4ccc(C[N+](C)(C)C)cc4)c4ccc([nH]4)c(-c4ccc(C[N+](C)(C)C)cc4)c4nc2C=C4)C=C3)cc1.[Cl-].[Cl-].[Cl-].[Cl-]`, the results for the IC50 in series [1], in series [5] and in series [6] were 10 uM l-1, 12 uM l-1 and 10 uM l-1, respectively. Further, the results for the “Relative ODN uptake” value in series [3] and in series [4] were 4.2 and 2.5, respectively.

Turning to `CCC1=C(C)C2=N/C1=C\c1[nH]c(c(CCC(=O)N(C)CC(O)C(O)C(O)C(O)CO)c1C)/C=c1\[nH]/c(c(CC)c1CC)=C\c1[nH]c(c(C)c1CCC(=O)N(C)CC(O)C(O)C(O)C(O)CO)/C=C1\N=C(C2)C(C)=C1CC` (configuration not stated), the IC50 in series [1] is reported as 10 uM l-1; in series [5] it was 4.2 uM l-1; in series [6], 10 uM l-1. In series [3], the “Relative ODN uptake” value worked out at 9.1.

Consider `Cl.Cl.Cl.Cl.O=C(NCC1CCN2CCC(CO)N=C2N1)c1ccc(-c2c3nc(c(-c4ccc(C(=O)NCC5CCN6CCC(CO)N=C6N5)cc4)c4ccc([nH]4)c(-c4ccc(C(=O)NCC5CCN6CCC(CO)N=C6N5)cc4)c4ccc([nH]4)c(-c4ccc(C(=O)NCC5CCN6CCC(CO)N=C6N5)cc4)c4nc2C=C4)C=C3)cc1` (configuration not stated), for which the IC50 is reported as 15 uM l-1 in series [1], above 20 uM l-1 in series [5] and 15 uM l-1 in series [6]. In series [3], the “Relative ODN uptake” value was 13.4.

Take `CCC1=C(C)C2=N/C1=C\c1[nH]c(c(CCC(=O)NCCc3c[nH]cn3)c1C)/C=c1\[nH]/c(c(CC)c1CC)=C\c1[nH]c(c(C)c1CCC(=O)NCCc1c[nH]cn1)/C=C1\N=C(C2)C(C)=C1CC`: the “Relative ODN uptake” value in series [3] was determined as 2.1. Besides, the IC50 in series [5] and in series [6] was 8.5 uM l-1 each time.

Consider `Br.OC[C@@H]1CCN2CC[C@@H](CO)NC2N1`, for which the “Relative ODN uptake” value turned out to be 0.77 in series [3] and 2.5 in series [4]. This compound showed an IC50 in series [5] of 8.5 uM l-1.

In the case of `I.NCCNC1=NCCCN1`, the “Relative ODN uptake” value came out at 3.2 in series [3] and 5.1 in series [4]. Besides, the values for the IC50 in series [5] and in series [6] were above 20 uM l-1 and 20 uM l-1, respectively.

As for `Cc1ccc(-c2c3nc(c(-c4ccc(C[N+](C)(C)C)cc4)c4ccc([nH]4)c(-c4ccc(C)cc4)c4ccc([nH]4)c(-c4ccc(C[N+](C)(C)C)cc4)c4nc2C=C4)C=C3)cc1.[Cl-].[Cl-]`, the IC50 in series [1], in series [5] and in series [6] was above 20 uM l-1 throughout. The K ass in series [2] was 2.2e+06 M⁻¹. Besides, the “Relative ODN uptake” value in series [3] was found to be 67.5; in series [4], 16.7.

With `CCc1c(C(=O)NC(=N)N)[nH]c(Cc2[nH]c(C(=O)NC(=N)N)c(CC)c2C)c1C.Cl.Cl`, the IC50 is above 10 uM l-1 in series [1], above 20 uM l-1 in series [5] and 15 uM l-1 in series [6]. Besides, the results for the “Relative ODN uptake” value in series [3] and in series [4] were 1.8 and 1.3, respectively.

As to `C[n+]1ccc(-c2c3nc(c(-c4cc[n+](C)cc4)c4ccc([nH]4)c(-c4cc[n+](C)cc4)c4ccc([nH]4)c(-c4cc[n+](C)cc4)c4nc2C=C4)C=C3)cc1` [TMPYP4], the “Relative ODN uptake” value was found to be 1.2 in series [3] and 3.8 in series [4]. Also, the IC50 is recorded as above 20 uM l-1 in series [5] and 15 uM l-1 in series [6].
